Active and inactive are the calls of the source.
Key:
Leishmania donovani [1] = experiment: Antimicrobial activity against wild type Leishmania donovani AG83 transfected with drug-resistant Leishmania donovani LdDR50 topoisomerase 1 F270L, K430N mutant in large subunit and N184S mutant in small subunit assessed as inhibition of parasite growth at 20 uM after 24 hrs by MTT assay; assay type: functional, organism-based
Outline: (§1)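 WT promastigotes transfected by electroporation with mutant large-subunit (pXG-HYG, hygromycin selection) and/or small-subunit (pXG-GFP2+, G418 selection) topoisomerase I genes. Grown with DIM 1–20 μM for 24 h; MTT read-out, growth as % of optical density of untreated WT parasites.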

[2] = Binding affinity to recombinant drug-resistant Leishmania donovani LdDR50 topoisomerase 1b after 24 hrs by equilibrium dialysis method
Outline: (§2)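 Recombinant His-tagged subunits expressed in E. coli BL21(DE3) pLysS, purified on Ni-NTA then phosphocellulose, reconstituted 1:1. Enzyme 200 μM with DIM 1–20 μM in 20 mM Tris-HCl pH 7.5, 50 mM NaCl, 10 mM MgCl2 for 30 min at 37°C, then dialysed (12–14 kDa cutoff) 24 h at 25°C. Free DIM measured by absorbance (ε 6.6 × 10^4 M−1); KD from saturation plot.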

[3] = system: T1, DNA topoisomerase I (Leishmania donovani (strain BPK282A1)), E9BRC0 [K430N]; experiment: Effect on recombinant drug-resistant Leishmania donovani LdDR50 topoisomerase 1b large subunit K430N mutant-mediated cleavage of 25-mer duplex oligonucleotide at 20 uM after 30 mins by PAGE analysis
T1 sequence (whole entry): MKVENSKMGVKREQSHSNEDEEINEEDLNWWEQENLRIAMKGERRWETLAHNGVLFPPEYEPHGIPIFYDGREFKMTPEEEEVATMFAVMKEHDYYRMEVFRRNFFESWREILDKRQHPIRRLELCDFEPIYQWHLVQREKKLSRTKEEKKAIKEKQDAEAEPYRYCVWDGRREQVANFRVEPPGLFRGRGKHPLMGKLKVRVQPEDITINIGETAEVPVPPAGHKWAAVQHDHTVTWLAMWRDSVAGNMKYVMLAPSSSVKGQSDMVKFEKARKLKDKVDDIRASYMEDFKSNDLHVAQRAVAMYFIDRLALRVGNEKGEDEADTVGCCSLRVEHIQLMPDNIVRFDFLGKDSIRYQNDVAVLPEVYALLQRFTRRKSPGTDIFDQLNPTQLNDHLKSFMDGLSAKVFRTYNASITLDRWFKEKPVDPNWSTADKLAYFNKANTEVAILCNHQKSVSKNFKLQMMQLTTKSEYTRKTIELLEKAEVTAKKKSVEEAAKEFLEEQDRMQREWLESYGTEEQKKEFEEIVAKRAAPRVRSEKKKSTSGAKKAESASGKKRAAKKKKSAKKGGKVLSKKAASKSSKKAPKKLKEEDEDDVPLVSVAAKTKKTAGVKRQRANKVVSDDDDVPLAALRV
Outline: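 5′-32P-labelled 25-mer duplex (10 nM) incubated with reconstituted mutant enzyme (0.2 μM, 20-fold molar excess) and DIM 5–20 μM for 30 min (Methods 37°C; legend 23°C). Stopped with SDS, trypsin-treated, resolved on 12% denaturing polyacrylamide-urea gel; cleaved 12-mer detected by autoradiography.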

Leishmania donovani [4] = experiment: Inhibition of recombinant wild type Leishmania donovani AG83 topoisomerase 1b-mediated relaxation of supercoiled pBluescript SK(+) DNA at 10 uM after 30 mins using ethidium bromide staining
Outline: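 Recombinant L and S subunits (E. coli, Ni-NTA then phosphocellulose) were reconstituted at a 1:1 molar ratio and dialysed 12 h at 4°C in 50 mM K-phosphate pH 7.5. Enzyme (30 fmol) acted on 90 fmol supercoiled pBS SK(+) for 30 min at 37°C, with DIM or 4% DMSO. Products ran on 1% agarose with ethidium bromide (0.5 μg/ml), and the supercoiled band was quantified.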

Leishmania donovani [5] = experiment: Antimicrobial activity against wild type Leishmania donovani AG83 transfected with drug-resistant Leishmania donovani LdDR50 topoisomerase 1 F270Lmutant in large subunit assessed as inhibition of parasite growth at 20 uM after 24 hrs by MTT assay; assay type: functional; conditions: AG83, 24 h; outline: as §1
[6] = target: DNA topoisomerase type IB small subunit (Leishmania donovani (strain BPK282A1), UniProt E9B7X3, N184S); experiment: Binding affinity to recombinant drug-resistant Leishmania donovani LdDR50 topoisomerase 1b small subunit N184S mutant after 24 hrs by equilibrium dialysis method; outline: as §2
[7] = system: T2, DNA topoisomerase type IB small subunit (Leishmania donovani (strain BPK282A1)), E9B7X3 [N184S]; experiment: Inhibition of recombinant drug-resistant Leishmania donovani LdDR50 topoisomerase 1b small subunit N184S mutant-mediated religation of 14-mer/25-mer suicide DNA substrate at 20 uM […] by PAGE analysis
T2 sequence (whole entry): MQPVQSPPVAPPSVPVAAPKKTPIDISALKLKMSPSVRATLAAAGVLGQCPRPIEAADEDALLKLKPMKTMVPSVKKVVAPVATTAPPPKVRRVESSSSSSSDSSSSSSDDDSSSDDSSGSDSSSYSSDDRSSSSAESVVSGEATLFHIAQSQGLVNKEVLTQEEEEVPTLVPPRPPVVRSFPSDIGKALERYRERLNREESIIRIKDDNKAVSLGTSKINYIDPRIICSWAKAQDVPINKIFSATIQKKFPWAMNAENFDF
Outline: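 5′-32P-labelled 14-mer annealed to 25-mer suicide substrate (5 nM) cleaved by 0.15 μM reconstituted enzyme at 23°C, ± 20 μM DIM. Complexes moved to 30°C for 2 min; religation started with 300-fold excess 11-mer acceptor for 30, 60, 120 s. Stopped with 1% SDS, trypsin-treated, 23-mer product resolved on sequencing gel.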

[8] = Binding affinity to recombinant wild type Leishmania donovani AG83 topoisomerase 1b after 24 hrs by equilibrium dialysis method
[9] = system: T3, Leishmania donovani [K430N]; experiment: Inhibition of recombinant drug-resistant Leishmania donovani LdDR50 topoisomerase 1b wild type small subunit and large subunit K430N mutant-mediated relaxation of supercoiled pBluescript SK(+) DNA at up to 50 uM after 30 mins using ethidium bromide staining
T3 sequence (whole entry): T1 sequence (whole entry)
Outline: (§3)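 Reconstituted recombinant enzyme (30 fmol) with 90 fmol supercoiled pBluescript SK(+) DNA (3:1 DNA:enzyme), 30 min at 37°C with DIM (1–50 μM for fully mutant enzyme; 10 μM for single-site mutants); 4% DMSO vehicle control. Products on 1% agarose, ethidium bromide (0.5 μg/ml) stained; supercoiled monomer band quantified.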

[10] = Binding affinity to recombinant drug-resistant Leishmania donovani LdDR50 topoisomerase 1b large subunit F270L, K430N mutant and small subunit N184S mutant after 24 hrs by equilibrium dialysis method; outline: as §2
Leishmania donovani [11] = experiment: Inhibition of recombinant drug-resistant Leishmania donovani LdDR50 topoisomerase 1b-mediated relaxation of supercoiled pBluescript SK(+) DNA at up to 50 uM after 30 mins using ethidium bromide staining; outline: as §3
Leishmania donovani [12] = experiment: Antimicrobial activity against wild type Leishmania donovani AG83 transfected with drug-resistant Leishmania donovani LdDR50 topoisomerase 1 F270L, K430N mutant in large subunit assessed as inhibition of parasite growth at 20 uM after 24 hrs by MTT assay; assay type: functional; conditions: AG83, 24 h; outline: as §1

c1ccc2c(Cc3c[nH]c4ccccc34)c[nH]c2c1 [ARUNDINE]
Activity (Leishmania donovani [1]): inactive
Kd [2]: 240 µM
Activity [3]: Active
inhibition (Leishmania donovani [4]): Active
inhibition at 20 µM (Leishmania donovani [5]): 34%
Kd [6]: 380 µM
inhibition [7]: Active
Kd [8]: 0.0097 µM
inhibition [9]: Active
Kd [10]: 240 µM
inhibition (Leishmania donovani [11]): inactive
inhibition at 20 µM (Leishmania donovani [12]): 34%

— ChEMBL document CHEMBL1687733, “Topoisomerase I gene mutations at F270 in the large subunit and N184 in the small subunit contribute to the resistance mechanism of the unicellular parasite Leishmania donovani towards 3,3'-diindolylmethane” (Antimicrob Agents Chemother, 2009)
